95 compounds from ChEMBL document CHEMBL4513216, “Probing the Open Global Health Chemical Diversity Library for Multistage-Active Starting Points for Next-Generation Antimalarials” (ACS Infect Dis, 2020) can be followed below.

The data set in a line: Toxicity liver stage against HepG2, at 10uM. It is filed as cell-based. Also on record: test concentration 10 uM, cell line HepG2-A16-CD81EGFP. The following applies: human, HepG2-A16-CD81EGFP cells; read-out: INHIBITION
The method in brief:
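Uninfected HepG2-A16-CD81EGFP cells, 3 × 10^3 per well, 1536-well, plated on prespotted compound at 10 μM final, parasite-free screening media added to match infected plates; puromycin 10 μM positive, DMSO 0.5% negative; run in parallel with 48 h PbLuc assay at 37 °C, 5% CO2; viability by CellTiter-Glo luminescence, normalized to controls.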
On to `O=C(c1cc[nH]n1)N1CC[C@@H]2CN(Cc3cccnc3)S(=O)(=O)[C@@H]2CC1`, for which the cytotoxicity at 10 µM was determined as 12.7%. The result for `CC(C)N(C)C(=O)c1ccc(CNc2ccncc2Cl)cc1` reads 55.8%. Next, `Cc1ccc(C(=O)NCCCN(C)S(C)(=O)=O)c(=O)[nH]1`: -5.89%; `O=C(C1CC1)N1CCN2C[C@@H](CO)[C@H](c3ccccc3)[C@H]2C1`: 8.52%; `COc1ccccc1NCC(=O)Nc1cnn(Cc2ccccn2)c1`: -0.53%. Next, `Cc1nc(C)c(C(=O)N2CCCc3c(F)cccc32)o1`: -6.75%. For `Cc1[nH]ncc1C(=O)N1CCCC(c2ccn[nH]2)C1` (stereo not given), the cytotoxicity at 10 µM was found to be 0.23%. The result for `Cc1nc(CN2CCC3(C2)CN(C(=O)c2ccc[nH]2)C3)cs1` reads -112%; that for `C[C@@H]1CN(Cc2cc(C(F)(F)F)ccc2F)CC[C@@]1(O)C1CC1`, 6%; that for `CC(C)N1CCC2(CCNCC2)C1=O`, -2.98%. Next, `O=c1c(CN2CCOCC2)coc2ccc(Cl)cc12`: -3.73%; `CCSCC(C)NCc1cc(-c2ccco2)on1` (stereo not given): 1.29%.

In the case of `Cc1n[nH]cc1CNC1CCN(c2ccc(F)cc2)CC1`, the cytotoxicity at 10 µM is -54%.

In the case of `CC(C#N)(NC(=O)c1ccc(C#N)cc1)C1CC1` (stereo not given), the cytotoxicity at 10 µM is -3.67%. The result for `O=C(NCc1ccccc1CN1CCC(O)CC1)Nc1ccncc1` reads -13.1%; that for `COc1ccc(-c2ccccc2CN)c(OC)c1`, 7.35%. The result for `COc1cccc(CCC2CCCN(C(=O)c3cnccn3)C2)c1` (stereo not given) reads 13.7%; that for `O=C1CC(NCc2ccncc2)CN1Cc1cccc(F)c1` (stereo not given), -7.12%; that for `O=C(NCC[S+]([O-])Cc1ccccc1)c1ccc2[nH]c(=O)[nH]c2c1` (stereo not given), 6.11%. Next, `O=C(Cc1ccsc1)N1CCCC(c2n[nH]c3nccnc23)C1` (stereo not given): 1.98%; `O=S(=O)(NCc1ccccc1)NCc1nc(-c2ccncc2)n[nH]1`: 14.3%. With `O=C(NCCNc1ccccn1)N1CCSCC1`, the cytotoxicity at 10 µM is -9.58%. Next, `COc1ccc(-n2nnnc2C2(NCc3ccco3)CCCCC2)cc1`: 9.65%; `CCn1c(=O)[nH]c2cn(-c3cccc(Cl)c3)c(=O)n21`: 0.0452%; `CCc1ncc(C(=O)N(CC)CCOC)cn1`: 2.24%. The result for `COc1ccccc1N1CCC(CNS(=O)(=O)c2cccs2)C1` (stereo not given) reads 5.66%; that for `CCOC(=O)[C@H]1[C@@H](O)C(=O)N(C)C12CCN(C(=O)C(CC)CC)CC2`, -4.47%; that for `Cc1cc(CNC(=O)N2CCOC(c3ccccc3Cl)C2)no1` (stereo not given), 0.658%. The result for `O[C@@]1(c2ccccn2)CC[C@H]2CN(Cc3ccccn3)C[C@H]21` reads -4.97%; that for `CC(C)c1cc(C(=O)N[C@@H]2CC[C@@H](Oc3ccccc3)[C@@H]2O)on1`, 2.27%.

On to `Cc1cccc(OCCCN2CCC(N(C)Cc3noc(C)n3)C2)c1` (stereo not given), for which the cytotoxicity at 10 µM is -2.61%.

Consider `COc1ccc(OC2CCN(c3ccncc3)CC2)cc1`, for which the cytotoxicity at 10 µM came out at 2.1%. Next, `NCC1CCC2(CCN(C(=O)c3ccccn3)CC2)CO1` (stereo not given): -111%; `O=C(c1cscn1)N1CC[C@@H]2[C@@H]1CCN2C1CCOC1` (stereo not given in full): 4.19%; `CN(Cc1cnn(C)c1)S(=O)(=O)N1CCCCCC1`: -1.43%. The result for `COc1cc(NC2CCCNC2)cc(OC)c1` (stereo not given) reads -9.57%. Next, `CCO[C@@H]1CC[C@H]2[C@H]1OCCN2S(=O)(=O)c1cn(C)cn1`: 5.59%; `O=C(Cc1cccs1)N1CCOCC1CO` (stereo not given): -4.63%. On to `c1ccc(Cc2noc(CN3CCc4cncnc4C3)n2)cc1`, for which the cytotoxicity at 10 µM is -5.91%. The result for `CC(C)c1[nH]c2ncccc2c1CN1CCC(O)CC1` reads 2.57%; that for `CCCN(CCC)C(=O)c1cc(CN2CCC(O)CC2)on1`, 1.29%; that for `COc1ccc(OCCNC(=O)c2ccc3c(=O)[nH][nH]c(=O)c3c2)cc1`, -4.83%. On to `O=C(COc1ccc(F)cc1)N1CCO[C@H]2[C@@H](OCC3CC3)CC[C@@H]21`, for which the cytotoxicity at 10 µM is -101%. Turning to `Cc1nnc(SCC(=O)NCc2ccc3c(c2)CCC(=O)N3)n1C`, the cytotoxicity at 10 µM came to 9.73%.

With `CN(C)C(=O)c1noc2c1CN(C(=O)CCC1CCCCN1C)CC2` (stereo not given), the cytotoxicity at 10 µM is -2.74%. Next, `Cn1cnc2c(-c3cccnc3)nc(C3CCNCC3)cc21`: -99.9%; `CCN(CCn1cccn1)Cc1nc(-c2ccc(F)cc2)oc1C`: 1.07%; `COCC1CC2(CCN(C(=O)c3ccc(OC)c(Cl)c3)CC2)CO1` (stereo not given): 15.4%. Take `Cc1nn(C)c(Cl)c1C1CCCN1C(=O)c1ccc2c(c1)OCO2` (stereo not given): the cytotoxicity at 10 µM is -2.9%. Next, `c1cc(CN2CCCn3cnc(COCC4CC4)c3C2)co1`: -74.2%; `CC(C)(C)c1cn(C2CCN(C(=O)c3cnccn3)CC2)nn1`: 14%; `Cc1csc(C2CCCCN2C(=O)c2cc(C(C)C)[nH]n2)n1` (stereo not given): -1.59%. Next, `Cc1cnn(CCC(=O)N2CCN(c3ccc(C#N)cn3)CC2)c1`: -0.417%; `COCCN(C)S(=O)(=O)c1cc(C)cc(F)c1`: 3.49%; `CCn1c(C2CCN(Cc3cc(C)n(NC(C)=O)c3C)CC2)n[nH]c1=O`: 4.74%.

For `COc1cc2nc(C)n(CC(=O)NCCO)c(=O)c2cc1OC`, the cytotoxicity at 10 µM is -8.12%. For the compound `COc1ccc(CNc2nncs2)cc1F`, the cytotoxicity at 10 µM was -4.23%.

In the case of `O=C(Cc1cccc(F)c1F)NS(=O)(=O)c1ccc(Cl)cn1`, the cytotoxicity at 10 µM worked out at 0.545%. Next, `CCOCC1CN(C(=O)N2CCCC2)Cc2cnn(CC)c21` (stereo not given): -77.5%; `Cc1nn(C)c(N(C)C)c1CNC1CCc2cc(F)ccc21` (stereo not given): -15.4%. As to `Cc1nc(C2CCCN(C(=O)CCCOc3cccc(F)c3)C2)no1` (stereo not given), the cytotoxicity at 10 µM was determined as 9.91%. Take `Cc1ccc(CNCc2nnc3n2CC(C(F)(F)F)CC3)cc1` (stereo not given): the cytotoxicity at 10 µM worked out at 6.84%. As to `O=C(CCc1cc2n(n1)CCCN(C(=O)c1ccccn1)C2)NC1CC1`, the cytotoxicity at 10 µM is -13.7%. Next, `COc1ccc(F)cc1C(C)NC(=O)Cn1ccc(=O)n(C)c1=O` (stereo not given): -8.35%; `COC(=O)[C@@H]1Cc2[nH]cnc2CN1Cc1cc2ccccc2o1`: 0.994%.

Turning to `COc1cc(C(=O)NC(C)C)nc2c(C)cc(F)cc12`, the cytotoxicity at 10 µM came to 2.43%. The result for `Cn1ccc(C(=O)N2C[C@@H]3CN(CC4CC4)CCO[C@@H]3C2)n1` reads 14.9%; that for `CCC[C@@H]1CN(S(=O)(=O)c2ccc3[nH]c(=O)[nH]c3c2)C[C@H]1NC(C)=O`, -7.19%. Next, `CC1CN(Cc2nccn2C)CCN1c1ccc2nncn2n1` (stereo not given): -8.52%; `CN(C)CCn1c2c(ccc1=O)CC(NC(=O)c1cnccn1)CC2` (stereo not given): -2.4%; `CC(C)C(=O)N1CCN(C(=O)c2cc(C(C)C)on2)[C@H]2CS(=O)(=O)C[C@H]21`: -19%. Next, `COC(=O)CCNC(=O)c1cc(Br)c2c(c1)OCCO2`: 11%; `COC(C)c1cccc(NC(=O)N(CCC#N)Cc2ccccn2)c1` (stereo not given): 13.1%; `c1ccc2[nH]c(C3CCN(Cc4noc(C5CC5)n4)CC3)cc2c1`: 7.67%.

Consider `CN(Cc1ccc2c(c1)OCCO2)C(=O)NCCc1cnn(C)c1`, for which the cytotoxicity at 10 µM was -9.12%.

As for `O=S(=O)(N(Cc1ccccn1)C1CC1)N1CCCC1c1ccco1` (stereo not given), the cytotoxicity at 10 µM is -3.73%. Regarding `O=C(NCC1CC1)[C@@H]1CC[C@@H]2[C@@H](CCN2CCOCc2ccccc2)O1`, the cytotoxicity at 10 µM was -112%.

On to `CO[C@@H]1CC[C@H]2[C@H]1OCCN2S(=O)(=O)C1CC1`, for which the cytotoxicity at 10 µM was 2.6%.

On to `CC(NCC1CCN(CCO)CC1)c1ccc(Cl)cc1` (stereo not given), for which the cytotoxicity at 10 µM was -9.12%. The result for `COc1ccc(C(O)CNC(=O)NCc2c(C)cc(C)[nH]c2=O)cc1` (stereo not given) reads -2.99%; that for `CC(C)Oc1ccc(CN)c(C(F)(F)F)c1`, 0.71%. Next, `COCCN(CC1CC1)c1nc(CCN)nc2ccccc12`: 9.22%; `O=C(c1ccc2[nH]ccc2c1)N1CCCCC1c1nc[nH]n1` (stereo not given): -9.04%.

As for `c1ccc(-c2nc(CN3CCOC(Cn4cncn4)C3)cs2)cc1` (stereo not given), the cytotoxicity at 10 µM is -4.33%. For `CCCc1nccn1-c1cccc(CN2CCCC2)c1`, the cytotoxicity at 10 µM was -4.87%. Next, `CN1CC2(CCN(C(=O)c3ccc4nonc4c3)CC2)CC1=O`: 0.873%; `CC(Nc1ccc(CN2CCCC2=O)cc1)C(=O)N(C)CCC#N` (stereo not given): 13.7%. Next, `O=C(O)c1c[nH]c2cc(NS(=O)(=O)c3cccc(Cl)c3F)ccc12`: -10.5%.

Regarding `O=C1N(CC2CCCCC2)CCCC1(O)CN1CCc2[nH]ncc2C1` (stereo not given), the cytotoxicity at 10 µM was -5.84%. Next, `O=C(C1CC1)N1CCN(C(=O)CSc2ccccn2)[C@H]2CS(=O)(=O)C[C@H]21`: -24.6%; `COc1ccc(C[C@H]2CN(C(=O)c3ncccn3)CC[C@@H]2OC)cc1`: 4.65%. The result for `COCCN(C)C(=O)c1ccccc1-n1cc(CN(C)C)cn1` reads -29.5%; that for `CS(=O)(=O)CCCC(=O)Nc1cc(-c2cccc(F)c2F)n[nH]1`, 4.77%; that for `CC(C)OC(=O)CC(NC(=O)CCn1cccn1)c1ccccc1` (stereo not given), -12.2%. Next, `Cc1cc(N2CCC3(CCC(=O)N(CC4CC4)C3)CC2)nc(N)n1`: 6.92%.
